GPR7 antagonist = antagonists of human GPR7 (neuropeptides B/W receptor 1). inhibition, % at 4.4 µM. actives 1.1% (n = 290,000). GPR7-expressing cells, fluorescence antagonist assay. P48145. AID 1861; in the data active = inhibition above about 16%, passing the limit was not always enough;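 note: cells stimulated with the agonist NPW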
OX1R antag-1 = OX1R (human) antagonism; inhibition, % at 6.6 µM; actives 1.8% (n = 330,000); OX1R-expressing cells, FRET antagonist read-out; O43613; in the data active = inhibition mostly above about 38%, no sharp cut-off; inactive = mostly below about 40%
TRPN1 ag = agonists of zebrafish TRPN1 channel; HEK293 zebrafish TRPN1-YFP, Fluo-8 calcium fluorescence; 100% = response to 87 µM carbachol; activation, % at 3 µM; actives 0.18% (n = 220,000);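 active = activation above its plate's cutoff, the mean activation of test wells on that plate plus 3 SD, cut at about 19% in these data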
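Material – zebrafish TRPN1-YFP in HEK293 cells · Doses – 3 µM single point · Schedule – dye 1 h 37 °C plus 30 min RT · Signal – Fluo-8 calcium fluorescence, excitation 470-495 nm, emission 515-575 nm · Read-out – % activation versus carbachol response · Control set – carbachol high, DMSO low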
CHO parental Ca = counter-screen: ATP calcium response change in parental CHO cells | AID 463079 | inhibition, % at 5.6 µM | actives 0.63% (n = 330,000) | parental CHO-K1, ATP-induced calcium, Fluo-8 fluorescence;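 active = inhibition above that plate's mean sample inhibition plus 3 SD, cut at about 26% in these data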
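Test system: parental CHO cells; detection: calcium-sensitive Fluo-8 fluorescence; evaluation: percent inhibition of calcium signal; also added: ATP as calcium-mobilizing challenge; repeats: one well per compound; control set: ATP-challenged DMSO wells low, unchallenged DMSO wells high; compound: single nominal dose of 5.6 µM per compound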
TRPML3 agonist = human mucolipin-3 channel agonism; HEK293 TRPML3-YFP, Fluo-8 calcium fluorescence; 100% = the carbachol control signal; activation, % at 3 µM; actives 0.29% (n = 220,000); AID 1448;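 active = activation above its plate's cutoff, the mean activation of the plate's test wells plus 3 SD, cut at about 12% in these data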
Target sequence (Q8TDD5 whole entry, looked up): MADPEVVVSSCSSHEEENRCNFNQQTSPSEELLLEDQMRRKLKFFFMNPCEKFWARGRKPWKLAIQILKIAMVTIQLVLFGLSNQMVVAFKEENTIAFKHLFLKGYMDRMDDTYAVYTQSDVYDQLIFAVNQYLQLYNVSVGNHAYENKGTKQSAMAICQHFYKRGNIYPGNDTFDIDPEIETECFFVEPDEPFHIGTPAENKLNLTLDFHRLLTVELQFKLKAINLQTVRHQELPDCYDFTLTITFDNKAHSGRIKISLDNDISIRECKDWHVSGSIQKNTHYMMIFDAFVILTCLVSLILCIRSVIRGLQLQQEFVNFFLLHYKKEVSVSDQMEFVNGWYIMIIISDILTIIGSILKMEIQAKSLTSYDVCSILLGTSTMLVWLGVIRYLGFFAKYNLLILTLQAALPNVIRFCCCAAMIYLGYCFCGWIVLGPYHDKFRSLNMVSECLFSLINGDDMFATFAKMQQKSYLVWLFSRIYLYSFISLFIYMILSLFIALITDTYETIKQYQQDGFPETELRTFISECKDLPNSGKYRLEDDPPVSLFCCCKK
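Test system: HEK293 cells stably carrying human TRPML3-YFP; Doses: single dose, 3 µM final nominal compound, 0.3% DMSO final; Schedule: dye loading 1 h 37 °C then 30 min ambient, 125 s read; Technique: Fluo-8 calcium fluorescence; Benchmarks: high control carbachol 87 µM, low control DMSO.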
OX1R antag-2 = blocks the human orexin 1 receptor | AID 434989 | inhibition, % at 5 µM | CHO/OX1R cells, Fluo-8 calcium fluorescence, orexin A | actives 0.43% (n = 330,000);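 active = inhibition above its plate's threshold, mean inhibition of all tested compounds on the plate plus 3 SD, cut at about 37% in these data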
A number is an active result; 0 = inactive; - = no result shown. An excerpt weighted towards active compounds, which were near 3.2% of everything screened.

SMILES	GPR7 antagonist	OX1R antag-1	TRPN1 ag	CHO parental Ca	TRPML3 agonist	OX1R antag-2
C/C(COc1ccccc1)=N\NC(=O)c1nnn(-c2nonc2N)c1CSc1ccccc1	0	60	-	0	-	0
C/C(CC(C)(C)C1CCCCC1)=N\NC(N)=S	37	0	0	0	0	0
COc1ccc(/C=C/c2n[nH]c(=O)c(C#N)c2C)cc1	0	43	-	0	-	0
CCOC(=O)N1CCN(C(=O)C(=O)Nc2ccc3nc4n(c(=O)c3c2)CCCCC4)CC1	0	0	0	0	0	0
COc1cc(/C=C2/S/C(=N/S(=O)(=O)Cc3ccccc3)NC2=O)c([N+](=O)[O-])cc1OC	0	41	0	0	0	0
c1ccc(-c2cnc(-c3ccccc3)nn2)cc1	-	0	-	0	-	0
CC(=O)Nc1ncc(Cc2cc(Cl)ccc2Cl)s1	0	69.8	0	0	0	0
O=C1CCN(S(=O)(=O)c2ccccc2)CCN1CCOCc1ccc(C(F)(F)F)cc1	-	0	-	0	-	0
CCC(=O)N1c2ccc(S(=O)(=O)NCCc3ccccc3)cc2CC1C (centres undefined)	0	0	-	0	-	0
CC1(c2nnc(-c3cccc(Cl)c3)o2)CC(c2cccc([N+](=O)[O-])c2)=NO1 (centres undefined)	0	0	-	0	-	0
COc1ccc(CCC(=O)Nc2ccc3c(c2)OCCO3)cc1	0	0	0	34.6	0	0
N#Cc1nc(Nc2cccc(Cl)c2)c2ncn(C3CCCC3)c2n1	-	0	-	0	-	0
Cc1csc(NC(=O)COCC(=O)O)c1-c1nc2ccccc2s1	0	53	0	0	0	0
COc1ccc(/C=C/C(=O)NCCCc2ccccc2)cc1	0	0	0	0	0	0
S=C(NCc1cccs1)Nc1cc(Cl)cc(Cl)c1	0	0	0	39	0	0
O=C(Nc1ccc(Cl)c(S(=O)(=O)N2CCCCC2)c1)c1cccnc1	-	0	-	0	-	0
Cc1ccc(S(=O)(=O)N2CCCC2C(=O)NC2CCCCC2)cc1 (centres undefined)	0	57	0	0	0	0
CCN(CC(=O)Nc1ccccc1SC)Cc1nc2ccccc2c(=O)[nH]1	0	0	0	0	0	0
O=C(CCCc1nc(-c2ccc(Cl)cc2)no1)NC1CCCC1	0	0	-	48	-	0
N#C/C(=C(/O)COC(=O)c1ccccc1O)c1nc2ccccc2s1	0	53.2	0	0	0	0
COC(=O)c1sc(S(=O)(=O)NC(Cc2ccccc2)C(=O)O)c(C(=O)OC)c1C (centres undefined)	-	31.7	-	0	-	0
O=C1C(O)=C(O)C(=O)c2ccccc21	-	0	-	0	-	0
Cc1nc2ccccc2c(=O)n1CCc1ccccc1	0	0	-	0	-	0
COc1cc2c(cc1OC)C(c1cccs1)N(C(=O)C(C)C)CC2 (centres undefined)	18	0	0	0	0	0
Brc1ccccc1OCCCCn1cnc2ccccc21	0	34.6	0	65.6	0	0
SMILES	GPR7 antagonist	OX1R antag-1	TRPN1 ag	CHO parental Ca	TRPML3 agonist	OX1R antag-2
O=C(C1CC1)N(CCN(Cc1ccccc1)C(=O)C1CC1)Cc1ccccc1	43	0	0	0	0	0
CCn1c(=O)c(CCC(=O)NCC2CCCO2)c(C)c2c(C)nn(-c3ccc(C)cc3)c21 (centres undefined)	0	0	-	0	-	0
O=C(NCC1CCCO1)C1CCCN(S(=O)(=O)c2cccc3nsnc23)C1 (centres undefined)	0	55.3	0	0	0	0
Cn1nc(C(=O)Nc2nc(-c3ccc(F)cc3)cs2)ccc1=O	0	0	0	0	0	0
Cc1ccc2nc3c(cc(C(N)=S)c(=N)n3CCCOC(C)C)c(=O)n2c1	0	47	0	0	0	0
Cc1ccc(-c2nnn(CC(=O)N(c3ccccc3F)C(C(=O)NC3CCCC3)c3ccco3)n2)o1 (centres undefined)	0	45	0	0	0	0
O=C(CCC(=O)OCC(=O)c1ccc([N+](=O)[O-])cc1)Nc1ccccc1Cl	0	58.0	-	0	-	0
CCn1cc([N+](=O)[O-])c(C(=O)N2N=C(c3ccc4ccccc4c3)CC2c2ccccc2O)n1 (centres undefined)	0	0	0	0	0	0
Cc1ccc(S(=O)(=O)N(C(=N)N)c2nc(N(C)C)nc(N(C)C)n2)cc1	0	0	-	0	-	0
COc1ccc2nc(NC(=O)c3ccc4ncsc4c3)sc2c1	0	57	0	0	0	0
Cc1ccc(C(=O)N(CCc2ccccc2)Cc2ccccc2)cc1S(=O)(=O)N1CCCCC1	-	0	-	34.9	-	0
O=C(O)c1cc([N+](=O)[O-])ccc1NCCO	0	0	0	0	0	0
Cc1ccccc1Nc1ccc2nonc2c1[N+](=O)[O-]	0	-	-	-	-	-
O=C(O)C(Cc1ccc(Cl)cc1)Sc1nc2ccccc2[nH]1 (centres undefined)	0	-	-	-	-	-
O=C(c1ccccc1SCc1ccc(F)cc1)N1CCOCC1	0	0	0	0	0	0
Cn1c(=O)c(C(=O)NNC(=O)c2cccc(Cl)c2)c(O)c2ccccc21	0	0	-	47	-	44
Cc1cccc(C)c1NC(=O)c1sccc1SCc1cccc(C(F)(F)F)c1	0	0	0	52.6	0	37.0
C/C(CC(=O)Nc1ccccn1)=N\NC(=O)c1ccc([N+](=O)[O-])cc1Cl	0	0	-	0	-	0
CN(C(=O)COC(=O)CSc1ccc([N+](=O)[O-])cc1)C1CCS(=O)(=O)C1 (centres undefined)	-	0	-	0	-	0
COc1ccc(C(=O)NCCCNC(=O)c2cc3ccccc3[nH]2)cc1OC	0	70	-	0	-	0
Cc1ccc(NC(=O)CN(C)C(=O)COC(=O)[C@@H](NC(=O)c2ccccc2F)C(C)C)cc1	-	0	-	0	-	0
Cc1cccc(NC(=O)CCC2CCN(C(=O)C3CC=CCC3)CC2)c1 (centres undefined)	0	0	-	0	-	0
CCc1nnc(NS(=O)(=O)c2ccc(Nc3ccc4nonc4c3[N+](=O)[O-])cc2)s1	0	49.4	0	0	0	0
CCCCOc1ccc(C(=O)OCC(=O)Nc2cc(C)on2)cc1	0	0	94	0	88	0
CCO/C(C)=N/n1c2nc3ccccc3nc2c2c(=O)n(CC(C)C)c(C)nc21	0	73	0	0	0	0
SMILES	GPR7 antagonist	OX1R antag-1	TRPN1 ag	CHO parental Ca	TRPML3 agonist	OX1R antag-2
COc1ccc(NS(=O)(=O)c2ccc(-c3coc(C)n3)cc2)cc1OC	0	0	-	50	-	0
Cc1scc(C(=O)N/N=C/c2ccco2)c1C	0	0	0	0	0	0
CCN(CC(=O)NC1CCCC1)S(=O)(=O)c1ccc(F)cc1	0	0	-	0	-	0
COc1cc(O)c2c(=O)c(-c3ccc(O[C@@H]4O[C@H](CO)[C@@H](O)[C@H](O)[C@H]4O)cc3)coc2c1	0	-	-	-	-	-
COc1ccc(-c2cc3nc(-c4ccccc4)cc(N4CCC(O)CC4)n3n2)cc1	0	0	0	0	0	0
Cc1ccc(/C=c2\sc3n(c2=O)CN(c2ccc(Br)cc2)CN=3)o1	0	0	0	0	0	0
O=C(Cn1nc(-c2ccccc2)ccc1=O)Nc1ccc(N2CCN(C(=O)c3ccccc3)CC2)cc1	20	0	0	0	0	0

Bioassay records as filed in PubChem.
